# Article PMC5935540 (Cell, 2018)
# Experiments:
# [1] = system: FK-506 binding protein family members (FKBP) 1A, 2, 3,4, and 5; test: Arrayed affinity-selection/mass spectrometry binding assay, control compound; set-up: species or system human; settings: control for the binder selection pipeline; FKBP1A highest signal
# [2] = no reference given; cited from earlier work
# NSCLC cell line panel = test: Cell viability dose response in NSCLC cell line panel; assay type: cell-based, human
# In short: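 Viability read after 72 hrs of exposure to test compound at 5 µM, either alone or with HET-0016 at 100 nM. DMSO-treated cells serve as control.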
# ABCG2 = molecular target: T1, ABCG2 (Homo sapiens, UniProt Q9UNQ0); test: siRNA depletion of ABCG2 followed by THZ1 treatment; assay type: cell-based; settings: ABCG2 depletion sensitized resistant cells; H157 cells, THZ1 50nM, 72 hrs
# T1 sequence (Q9UNQ0 1-655): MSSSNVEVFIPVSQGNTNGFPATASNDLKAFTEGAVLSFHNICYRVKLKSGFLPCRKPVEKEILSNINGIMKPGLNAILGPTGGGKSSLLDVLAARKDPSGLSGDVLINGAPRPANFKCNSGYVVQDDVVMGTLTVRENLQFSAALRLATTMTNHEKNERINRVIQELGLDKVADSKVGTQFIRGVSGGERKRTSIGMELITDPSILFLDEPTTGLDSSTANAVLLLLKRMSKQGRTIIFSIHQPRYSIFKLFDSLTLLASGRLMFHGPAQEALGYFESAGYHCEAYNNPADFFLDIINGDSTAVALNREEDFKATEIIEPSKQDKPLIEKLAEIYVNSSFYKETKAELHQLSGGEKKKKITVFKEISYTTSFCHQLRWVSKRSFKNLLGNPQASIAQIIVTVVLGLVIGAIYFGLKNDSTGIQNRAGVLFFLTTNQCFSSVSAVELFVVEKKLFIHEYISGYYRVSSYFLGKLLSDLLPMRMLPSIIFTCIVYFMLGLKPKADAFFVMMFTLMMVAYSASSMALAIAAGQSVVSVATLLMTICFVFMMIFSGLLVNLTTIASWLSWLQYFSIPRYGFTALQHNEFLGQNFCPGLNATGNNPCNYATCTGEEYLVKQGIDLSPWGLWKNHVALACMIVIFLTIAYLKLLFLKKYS
smiles,measurement,setting,value
C=CC[C@@H]1/C=C(\C)C[C@H](C)C[C@H](OC)[C@H]2O[C@@](O)(C(=O)C(=O)N3CCCC[C@H]3C(=O)O[C@H](/C(C)=C/[C@@H]3CC[C@@H](O)[C@H](OC)C3)[C@H](C)[C@@H](O)CC1=O)[C@H](C)C[C@@H]2OC [FK-506],LC/MS binding signal,[1],strongest signal
CC(C)Oc1ccc(C(=O)N[C@H](CNC(=O)CN(C)C)Cc2ccc(-c3cn4cccc([C@H](C)O)c4n3)cc2)cc1Cl [SW208097],pharmacokinetics in humans,[2],dose proportional pharmacokinetics
same,sensitivity (ED50),NSCLC cell line panel; cell lines with co-occuring mutations in TP53 and KEAP1,low nanomolar
CN(C)C/C=C/C(=O)Nc1ccc(C(=O)Nc2cccc(Nc3ncc(Cl)c(-c4c[nH]c5ccccc45)n3)c2)cc1 [THZ1],efflux transporter substrate status,ABCG2,ABCG2 substrate
CCCCc1ccc(N=CNO)c(C)c1 [HET0016],effect on SW001286 toxicity,"NSCLC cell line panel; SW001286 5µM plus HET-0016 100nM, 72 hrs, two sensitive cell lines",rescued
